From ChEMBL document CHEMBL1136745 (J Med Chem, 2003)
≈ marks a conversion by molar mass, not a printed value.

Legend:
[1] = Solubility in 0.05 M Tris-HCl buffer, pH 7.4; type: physicochemical; details: read-out: S
In short: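 Excess compound shaken 3 h in 0.05 M Tris-HCl pH 7.4, centrifuged 10000g for 3 min, concentration read at 350 nm.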

[2] = target: Nicotinic acetylcholine receptor alpha1/beta1/gamma/delta (Mus musculus, UniProt P02716+P04756+P04760+P09690); test: Inhibition of recombinant embryonic mouse muscle Nicotinic Acetylcholine Receptor (3 oocytes); type: cell-based, Oocyte
In short: (§1)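 Torpedo or embryonic mouse muscle nAChRs in Xenopus oocytes, two-electrode clamp at -70 mV, 20–22 °C, low-Ca ND-96 (0.3 mM CaCl2) without propylene glycol; drug coapplied 5 s with 10 μM acetylcholine after stable response; fit to single-site inhibition equation; reversibility after 5 min wash.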

[3] = The octanol/water partition coefficient of [3H]azietomidate; type: physicochemical
In short: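 Octanol/water two-phase mixture shaken in amber vial, settled 12 h, radiolabel partition measured.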

[4] = target: T1, GABA-A receptor; alpha-1/beta-2/gamma-2 (Homo sapiens) (UniProt P14867+P47870+P18507); test: Hill coefficient for enhancement of currents elicited by GABA at EC5 (6-12 uM); type: functional
[5] = target: T1, GABA-A receptor; alpha-1/beta-2/gamma-2 (Homo sapiens); test: Maximum response for enhancement of currents elicited by GABA at EC5 (6-12 uM); type: functional
[6] = Anesthetic potency, Concentration for loss of righting reflexes (LORR) in Xenopus tadpoles; type: functional, frog
In short: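 Pre-limb bud Xenopus tadpoles (1.5–2 cm), groups of 5–10 in oxygenated 5 mM Tris-HCl pH 7.4, low light; drug from buffer or ethanol stock (final ethanol ≤5 mM). Tipped at 30–40 min; no righting within 5 s = LORR. Pooled groups of 10–20; quantal curves by Waud method; SD reported.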

[7] = target: T2, GABA-A receptor; anion channel (Rattus norvegicus) (UniProt O09028+P15431+P18506+P18508+P19969+P20236+P23574+P23576+P28471+P28473+P30191+P62813+P63079+P63138+Q91ZM7+Q9ES14); test: Inhibition of [35S]TBPS binding to rat brain membranes at 100 uM; type: cell membranes; details: Membrane
[8] = target: T3, GABA-A receptor; alpha-1/beta-2/gamma-2 (Homo sapiens, UniProt P14867+P18507+P47870); test: Enhancement of currents elicited by GABA at EC5 (6-12 uM); type: functional
T3 sequence (P14867 whole entry): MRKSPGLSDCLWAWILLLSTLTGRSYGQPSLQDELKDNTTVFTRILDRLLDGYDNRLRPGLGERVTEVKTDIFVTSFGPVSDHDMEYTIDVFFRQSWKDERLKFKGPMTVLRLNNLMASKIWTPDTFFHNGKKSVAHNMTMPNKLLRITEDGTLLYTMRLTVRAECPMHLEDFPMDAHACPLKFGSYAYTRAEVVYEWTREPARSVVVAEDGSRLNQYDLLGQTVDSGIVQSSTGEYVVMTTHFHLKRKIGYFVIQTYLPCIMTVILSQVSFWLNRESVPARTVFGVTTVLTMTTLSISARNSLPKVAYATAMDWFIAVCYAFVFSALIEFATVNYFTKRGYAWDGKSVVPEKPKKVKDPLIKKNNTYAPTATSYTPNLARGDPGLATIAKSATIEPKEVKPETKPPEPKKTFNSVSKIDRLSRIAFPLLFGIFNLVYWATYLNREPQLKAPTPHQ
T3 sequence (P47870 whole entry): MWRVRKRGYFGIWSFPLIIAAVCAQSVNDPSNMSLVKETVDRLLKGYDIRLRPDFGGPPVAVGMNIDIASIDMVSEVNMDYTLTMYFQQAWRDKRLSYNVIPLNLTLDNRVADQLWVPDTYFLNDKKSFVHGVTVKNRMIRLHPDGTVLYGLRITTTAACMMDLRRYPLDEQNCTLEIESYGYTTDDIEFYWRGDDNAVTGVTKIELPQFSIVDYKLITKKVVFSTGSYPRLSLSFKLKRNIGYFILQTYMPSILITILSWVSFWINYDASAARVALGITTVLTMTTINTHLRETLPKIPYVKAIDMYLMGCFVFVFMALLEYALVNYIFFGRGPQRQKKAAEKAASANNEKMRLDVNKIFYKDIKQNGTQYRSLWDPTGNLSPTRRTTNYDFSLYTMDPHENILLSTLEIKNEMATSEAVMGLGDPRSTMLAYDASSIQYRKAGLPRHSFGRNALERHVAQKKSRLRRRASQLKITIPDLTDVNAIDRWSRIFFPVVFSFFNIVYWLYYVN
T3 sequence (P18507 whole entry): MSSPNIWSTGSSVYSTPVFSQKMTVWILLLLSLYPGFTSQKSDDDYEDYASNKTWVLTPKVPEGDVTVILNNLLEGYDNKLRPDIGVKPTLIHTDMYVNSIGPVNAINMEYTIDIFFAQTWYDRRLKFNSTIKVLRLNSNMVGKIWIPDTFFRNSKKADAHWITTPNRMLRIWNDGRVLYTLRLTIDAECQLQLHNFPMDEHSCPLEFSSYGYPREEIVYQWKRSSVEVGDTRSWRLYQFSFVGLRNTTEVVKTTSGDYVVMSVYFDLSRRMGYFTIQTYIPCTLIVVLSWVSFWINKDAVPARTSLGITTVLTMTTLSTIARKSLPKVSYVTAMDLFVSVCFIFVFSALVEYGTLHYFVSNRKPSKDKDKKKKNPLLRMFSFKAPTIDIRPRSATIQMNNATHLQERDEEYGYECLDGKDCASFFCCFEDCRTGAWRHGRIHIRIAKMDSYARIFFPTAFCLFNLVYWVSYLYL

[9] = target: T3, GABA-A receptor; alpha-1/beta-2/gamma-2; test: Inhibition of currents elicited by GABA at EC5 (6-12 uM); type: functional
[10] = target: T1, GABA-A receptor; alpha-1/beta-2/gamma-2 (Homo sapiens); test: Maximum activation of Gamma-aminobutyric acid A receptor compared to maximal control GABA current at >320 uM; type: functional
[11] = Anesthetic potency, Concentration for loss of righting reflexes (LORR) in Rana temporaria; type: functional, frog
[12] = target: T1, GABA-A receptor; alpha-1/beta-2/gamma-2 (Homo sapiens); test: Maximum activation of Gamma-aminobutyric acid A receptor in the absence of GABA compared to 1 mM GABA; type: functional
In short: (§2)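 Oocytes expressing GABA_A receptors, two-electrode clamp at -50 mV, 20–22 °C, ND-96 pH 7.6; drug applied without GABA, stocks in 35% propylene glycol (superfusate ≤170 mM). […] Washout up to 15 min.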

[13] = target: T1, GABA-A receptor; alpha-1/beta-2/gamma-2 (Homo sapiens); test: (§3) Direct activation of Gamma-aminobutyric acid A receptor in the absence of GABA; type: functional; in short: as §2
[14] = target: T1, GABA-A receptor; alpha-1/beta-2/gamma-2 (Homo sapiens); test: Maximum activation of Gamma-aminobutyric acid A receptor in the absence of GABA compared to GABA response; type: functional; in short: as §2
Acetylcholine receptor [15] = target: T4, Acetylcholine receptor (Torpedo californica, UniProt P02710+P02712+P02714+P02718); test: (§4) Inhibition of currents when compound wascoapplied with acetylcholine to recombinant Torpedo nAcChoR (from 6 oocytes); type: functional, cell-based, Oocyte; in short: as §1
Torpedo = test: Concentration that reduced photoincorporation of [3H]azietomidate into the alpha and beta subunits of the nAcChoR in membranes of Torpedo electric organ; type: functional
In short: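 Torpedo californica nAChR-rich membranes, 2 mg/mL in Torpedo saline pH 7.0 with 1 mM oxidized glutathione, with 0.9 μM [3H]azietomidate, ± 300 μM carbamylcholine, ± R-etomidate; irradiated at 4 °C, 6 min at 254 nm or 25 min at 365 nm; 8% SDS-PAGE, fluorography, excised bands counted by scintillation.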

[16] = target: T1, GABA-A receptor; alpha-1/beta-2/gamma-2 (Homo sapiens); test: Maximum levels of enhancement of currents from alpha-1-beta-2-gamma-2L-subunit of GABA receptor elicited by low concentrations of GABA; type: functional
[17] = target: GABA-A receptor; anion channel; test: Inhibition of [35S]TBPS binding to rat brain membranes; type: cell membranes, Membrane
Acetylcholine receptor [18] = target: T4, Acetylcholine receptor; test: as §4; type: cell-based, Oocyte; in short: as §1
[19] = target: T3, GABA-A receptor; alpha-1/beta-2/gamma-2; test: as §3; type: functional
[20] = target: T3, GABA-A receptor; alpha-1/beta-2/gamma-2; test: Ability to enhance currents from alpha-1-beta-2-gamma-2L-subunit of GABA receptor elicited by low concentrations of GABA; type: functional
[21] = target: T2, GABA-A receptor; anion channel (Rattus norvegicus); test: Inhibition of [35S]TBPS binding to rat brain membranes at 100 uM (Range = 80-90%); type: cell membranes; details: Membrane

T4 sequence (P02710 whole entry): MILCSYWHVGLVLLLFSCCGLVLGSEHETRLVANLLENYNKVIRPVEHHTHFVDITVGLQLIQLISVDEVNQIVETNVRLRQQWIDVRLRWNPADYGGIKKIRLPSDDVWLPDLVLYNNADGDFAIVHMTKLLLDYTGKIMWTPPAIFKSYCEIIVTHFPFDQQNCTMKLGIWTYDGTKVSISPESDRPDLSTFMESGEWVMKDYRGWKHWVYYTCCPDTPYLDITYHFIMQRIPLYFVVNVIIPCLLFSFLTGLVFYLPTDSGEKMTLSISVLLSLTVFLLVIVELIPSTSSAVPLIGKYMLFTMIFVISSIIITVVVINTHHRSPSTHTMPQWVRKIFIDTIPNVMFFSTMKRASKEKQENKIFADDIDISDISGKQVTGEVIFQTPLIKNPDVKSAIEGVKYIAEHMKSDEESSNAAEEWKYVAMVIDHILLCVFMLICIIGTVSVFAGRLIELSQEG
T4 sequence (P02712 whole entry): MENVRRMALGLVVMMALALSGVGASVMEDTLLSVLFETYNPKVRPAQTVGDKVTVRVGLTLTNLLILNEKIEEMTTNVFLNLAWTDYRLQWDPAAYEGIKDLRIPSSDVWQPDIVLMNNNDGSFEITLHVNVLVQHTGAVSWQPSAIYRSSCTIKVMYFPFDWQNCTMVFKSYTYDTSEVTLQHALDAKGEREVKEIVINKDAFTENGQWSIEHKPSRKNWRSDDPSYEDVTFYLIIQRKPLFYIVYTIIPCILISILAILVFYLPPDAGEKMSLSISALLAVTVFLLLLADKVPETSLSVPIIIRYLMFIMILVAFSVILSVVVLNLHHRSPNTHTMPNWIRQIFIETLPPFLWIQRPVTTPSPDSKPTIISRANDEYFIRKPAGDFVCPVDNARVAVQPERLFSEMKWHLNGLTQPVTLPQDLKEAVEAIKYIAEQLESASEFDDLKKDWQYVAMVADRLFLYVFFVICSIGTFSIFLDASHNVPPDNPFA
T4 sequence (P02718 whole entry): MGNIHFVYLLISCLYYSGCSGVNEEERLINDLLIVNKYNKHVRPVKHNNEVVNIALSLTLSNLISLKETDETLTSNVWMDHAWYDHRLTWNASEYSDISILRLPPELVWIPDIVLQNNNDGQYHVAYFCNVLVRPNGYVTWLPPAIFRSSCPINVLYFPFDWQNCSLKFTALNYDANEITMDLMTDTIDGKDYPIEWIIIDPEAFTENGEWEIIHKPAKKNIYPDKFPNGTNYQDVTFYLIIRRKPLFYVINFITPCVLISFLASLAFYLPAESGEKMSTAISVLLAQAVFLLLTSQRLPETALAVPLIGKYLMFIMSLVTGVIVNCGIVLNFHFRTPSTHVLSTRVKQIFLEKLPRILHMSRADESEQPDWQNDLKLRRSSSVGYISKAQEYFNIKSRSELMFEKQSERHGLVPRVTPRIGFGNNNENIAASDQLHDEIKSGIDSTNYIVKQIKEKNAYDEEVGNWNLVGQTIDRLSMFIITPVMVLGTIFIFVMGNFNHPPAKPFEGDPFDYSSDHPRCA
T4 sequence (P02714 whole entry): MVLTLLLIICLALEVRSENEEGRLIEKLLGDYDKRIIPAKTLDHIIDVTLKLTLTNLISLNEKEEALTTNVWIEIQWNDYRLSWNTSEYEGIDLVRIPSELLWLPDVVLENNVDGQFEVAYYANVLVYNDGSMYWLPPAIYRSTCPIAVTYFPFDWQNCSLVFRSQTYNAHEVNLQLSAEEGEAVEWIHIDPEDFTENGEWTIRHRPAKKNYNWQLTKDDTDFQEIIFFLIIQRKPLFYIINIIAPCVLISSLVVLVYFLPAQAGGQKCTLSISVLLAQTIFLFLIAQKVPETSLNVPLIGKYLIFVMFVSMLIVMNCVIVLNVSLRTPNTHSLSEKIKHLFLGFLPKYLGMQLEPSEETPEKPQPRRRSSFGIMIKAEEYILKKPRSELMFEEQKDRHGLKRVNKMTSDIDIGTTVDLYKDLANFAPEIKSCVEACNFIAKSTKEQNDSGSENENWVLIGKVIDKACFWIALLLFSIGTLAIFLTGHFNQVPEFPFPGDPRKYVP
Sequence of Nicotinic acetylcholine receptor alpha1/beta1/gamma/delta (P04756 whole entry): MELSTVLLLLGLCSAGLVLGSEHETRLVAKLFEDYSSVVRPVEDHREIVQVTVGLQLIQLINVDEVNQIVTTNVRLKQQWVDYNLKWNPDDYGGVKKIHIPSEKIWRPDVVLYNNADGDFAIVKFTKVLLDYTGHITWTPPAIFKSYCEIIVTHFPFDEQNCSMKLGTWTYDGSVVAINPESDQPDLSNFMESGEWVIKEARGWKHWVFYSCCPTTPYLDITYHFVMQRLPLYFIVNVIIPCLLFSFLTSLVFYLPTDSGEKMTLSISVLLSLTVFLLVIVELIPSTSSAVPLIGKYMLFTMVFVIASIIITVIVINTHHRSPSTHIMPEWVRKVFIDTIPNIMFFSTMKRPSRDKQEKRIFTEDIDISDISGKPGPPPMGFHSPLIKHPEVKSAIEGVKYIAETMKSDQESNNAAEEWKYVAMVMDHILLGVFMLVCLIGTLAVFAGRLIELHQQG
Sequence of Nicotinic acetylcholine receptor alpha1/beta1/gamma/delta (P09690 whole entry): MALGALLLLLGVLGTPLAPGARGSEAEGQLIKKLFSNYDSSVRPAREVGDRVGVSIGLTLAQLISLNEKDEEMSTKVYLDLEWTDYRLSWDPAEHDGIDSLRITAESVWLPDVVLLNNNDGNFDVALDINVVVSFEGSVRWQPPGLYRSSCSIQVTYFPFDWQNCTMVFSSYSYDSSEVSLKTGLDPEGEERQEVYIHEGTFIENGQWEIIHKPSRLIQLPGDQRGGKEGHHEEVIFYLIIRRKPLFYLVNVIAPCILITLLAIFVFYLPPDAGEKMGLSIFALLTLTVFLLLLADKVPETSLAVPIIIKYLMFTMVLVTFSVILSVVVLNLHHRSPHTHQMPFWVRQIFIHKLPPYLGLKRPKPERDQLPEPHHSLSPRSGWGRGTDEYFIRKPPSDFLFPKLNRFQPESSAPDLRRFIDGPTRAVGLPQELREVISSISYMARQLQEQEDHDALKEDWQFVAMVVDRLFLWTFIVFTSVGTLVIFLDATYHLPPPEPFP
Sequence of Nicotinic acetylcholine receptor alpha1/beta1/gamma/delta (P02716 whole entry): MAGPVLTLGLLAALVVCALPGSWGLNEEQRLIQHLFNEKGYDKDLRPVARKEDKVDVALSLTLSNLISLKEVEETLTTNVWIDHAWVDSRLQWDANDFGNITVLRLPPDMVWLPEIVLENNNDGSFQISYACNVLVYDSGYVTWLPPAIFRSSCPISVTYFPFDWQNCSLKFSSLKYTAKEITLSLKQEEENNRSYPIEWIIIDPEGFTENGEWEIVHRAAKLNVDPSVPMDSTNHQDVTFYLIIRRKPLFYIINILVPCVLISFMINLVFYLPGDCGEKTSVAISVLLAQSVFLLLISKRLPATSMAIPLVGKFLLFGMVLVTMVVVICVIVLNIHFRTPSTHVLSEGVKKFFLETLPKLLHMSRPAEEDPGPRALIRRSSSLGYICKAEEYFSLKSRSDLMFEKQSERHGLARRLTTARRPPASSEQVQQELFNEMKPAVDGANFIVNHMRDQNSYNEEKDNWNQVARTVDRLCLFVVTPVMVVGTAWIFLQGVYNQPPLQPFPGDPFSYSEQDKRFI
Sequence of Nicotinic acetylcholine receptor alpha1/beta1/gamma/delta (P04760 whole entry): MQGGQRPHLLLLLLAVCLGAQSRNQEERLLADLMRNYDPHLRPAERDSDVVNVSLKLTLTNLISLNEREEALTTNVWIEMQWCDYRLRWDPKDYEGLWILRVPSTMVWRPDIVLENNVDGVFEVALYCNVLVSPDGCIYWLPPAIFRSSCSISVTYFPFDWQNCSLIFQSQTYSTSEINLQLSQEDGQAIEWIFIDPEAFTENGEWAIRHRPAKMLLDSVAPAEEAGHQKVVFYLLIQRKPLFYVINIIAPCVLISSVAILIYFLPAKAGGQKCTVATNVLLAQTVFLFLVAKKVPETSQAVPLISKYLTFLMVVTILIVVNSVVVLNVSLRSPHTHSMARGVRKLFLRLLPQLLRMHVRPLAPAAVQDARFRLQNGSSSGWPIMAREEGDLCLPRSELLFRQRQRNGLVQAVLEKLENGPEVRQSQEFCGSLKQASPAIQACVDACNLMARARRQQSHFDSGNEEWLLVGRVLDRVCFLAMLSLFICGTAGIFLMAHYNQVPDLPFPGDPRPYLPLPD

Structure (SMILES) | IC50 [2] | nH [4] | Max response [5] | EC50 [6] | EC50 [8] | IC50 [9] | EC50 [11] | Emax [14] | Emax [16] | other results
CC(c1ccccc1)n1cncc1C(=O)OCCC1(C)N=N1 (stereo unspecified) [AZIETOMIDATE] | 25 µM | – | – | – | – | – | – | – | – | solubility [1]: 540 µM (≈ 161 µg/mL); Partition coefficient [3]: 3600
C[C@@H](c1ccccc1)n1cncc1C(=O)OCCC1(C)N=N1 | – | 1.6 | 94% | 14 µM | 20 µM | 66.3 µM | – | – | – | inhibition [7]: 60%; Emax [10]: 0.5%
CCOC(=O)c1cncn1[C@@H](C)c1ccccc1 [S-ETOMIDATE] | – | 1.9 | 110% | – | – | – | 57 µM | – | – | Emax [12]: 2.9%; Concentration [13]: 100 µM
CCOC(=O)c1cncn1[C@H](C)c1ccccc1 [ETOMIDATE] | 50 µM | 1.2 | 110% | 2.3 µM | – | – | 3.4 µM | 18% | 127% | IC50 (Acetylcholine receptor [15]): 41 µM; Concentration (Torpedo): 300 µM
C[C@H](c1ccccc1)n1cncc1C(=O)OCCC1(C)N=N1 | – | 1.5 | 94% | 2.2 µM | 2 µM | 104 µM | – | 14% | 127% | IC50 [17]: 4.9 µM; IC50 (Acetylcholine receptor [18]): 23 µM; EC50 [19]: 37 µM; EC50 [20]: 1.2 µM; inhibition [21]: < 90%
